High-throughput results from PubChem.
KCNQ1 block: inhibitors of human KCNQ1 potassium channel. CHO-K1 KCNQ1, FluxOR thallium flux fluorescence; hits give high values. B-score at 10 µM. 1.3% of 310,000 active;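 active = compounds whose thallium flux B-score, printed positive for inhibition, exceeds three library SD while starting fluorescence stays within three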;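 also: channel opened by potassium depolarization with thallium stimulus after 20 min compound exposure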
KCNK9 block: human KCNK9 channel inhibition; Q9NPC2; HEK293 KCNK9, FluxOR thallium flux fluorescence; hits give low values; B-score at 10 µM; 1.2% of 310,000 active; AID 488922;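 active = ratio B-score over 3 SD below the library mean, with starting fluorescence within 5 SD of its mean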;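 also: negative B-score means less thallium flux so channel inhibition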
hERG protect: shields human hERG channel from block by proarrhythmic agents. 0.51% of 310,000 active. CHO-hERG, FluxOR thallium flux, dofetilide IC70 present. AID 1511. Q12809. activation (rescue from dofetilide block), less the hit threshold, % at 10 µM;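 active = activation above the mean of controls blocked by dofetilide plus 5 SD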;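 also: thallium influx through hERG after potassium depolarization seen as dye fluorescence rise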
KCNQ1 pot: potentiates or activates the human KCNQ1 potassium channel. P51787. CHO-K1 KCNQ1, thallium flux FluxOR fluorescence; hits give high values. B-score at 10 µM. 0.35% of 310,000 active. AID 2648;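 active = fluorescence ratio B-score, a plate-corrected score, at least three library SD, with initial intensity B-score within 5 SD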
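Doses: Single concentration per compound, DMSO matched to controls | Test system: KCNQ1-transfected CHO-K1 cells | Timing: 90 min dye loading and 20 min compound exposure, both at room temperature | Measured by: Kinetic FluxOR thallium fluorescence, 10-s 1-Hz baseline, 110-s post-stimulus read | Medium: Assay buffer with matched DMSO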
KCNK3 inh: human KCNK3 channel inhibition, primary screen; O14649; CHO-KCNK3 thallium flux, FluxOR fluorescence; hits give low values; B-score at 10 µM; 0.84% of 340,000 active; AID 602410;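 active = B-score under library mean minus 4 SD, starting fluorescence ratio at most library mean plus 5 SD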;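 also: more negative B-score means stronger inhibition of thallium flux through KCNK3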
KCNK9 inh conf: human KCNK9 inhibitor confirmation. HEK293 KCNK9 cells, FluxOR thallium flux fluorescence. shares compounds with KCNK9 block. inhibition, % at 10 µM. 43% of 4,900 active;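 active = thallium signal inhibited by more than 5 SD of the compound-free buffer control wells, on both duplicate plates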;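 also: 0% = assay buffer control wells without compound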
Kir21 sel: mouse Kir2.1 off-target activity of KCNK9 modulators | inhibition, % at 10 µM | shares compounds with KCNK9 block | 4% of 4,900 active | Kir2.1 cells, FluxOR thallium flux fluorescence;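 active = thallium signal drop more than 5 SD beyond the mean of the no-compound control wells, seen in both duplicate plates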;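 also: signal is fluorescence rise after thallium addition divided by baseline fluorescence; plate controls were assay buffer only for no effect and full block by chlorpromazine control for full effect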
Target sequence (P35561 whole entry, looked up): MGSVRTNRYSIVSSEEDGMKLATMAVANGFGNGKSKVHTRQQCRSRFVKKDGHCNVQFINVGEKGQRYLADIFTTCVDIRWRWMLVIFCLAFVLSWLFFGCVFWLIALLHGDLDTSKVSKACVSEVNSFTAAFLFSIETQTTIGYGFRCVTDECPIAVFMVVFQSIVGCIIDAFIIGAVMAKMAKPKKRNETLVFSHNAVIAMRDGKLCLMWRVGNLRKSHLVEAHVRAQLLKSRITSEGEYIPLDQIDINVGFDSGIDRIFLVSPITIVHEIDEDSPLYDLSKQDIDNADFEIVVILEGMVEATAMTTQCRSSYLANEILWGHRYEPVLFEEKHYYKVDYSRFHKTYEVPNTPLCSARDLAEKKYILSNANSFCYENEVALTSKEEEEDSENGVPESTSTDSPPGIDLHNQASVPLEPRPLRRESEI
KCNK9 uninduced: second check of KCNK9 modulator effects in non-induced HEK293 cells. shares compounds with KCNK9 block. FluxOR thallium flux. inhibition, % at 10 µM. 40% of 4,900 active. AID 492997;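 active = thallium signal drop beyond 5 SD of the untreated control mean, on both duplicate plates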;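 also: plate controls were buffer only IC0 wells for no effect and SID17386958 at its maximal inhibitory level for full effect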
Active calls of the source: *; i = inactive; nt = not tested or not shown. Most compounds without a hit are left out; they make up all but 3.1% or so of the library.

SMILES	KCNQ1 block	KCNK9 block	hERG protect	KCNQ1 pot	KCNK3 inh	KCNK9 inh conf	Kir21 sel	KCNK9 uninduced
CCOC(=O)C(C)n1cnc2scc(-c3ccc(C)cc3)c2c1=O (configuration not stated)	i	i	-11	i	i	nt	nt	nt
CCN1C(=O)[C@H]2[C@@H](c3ccc(C)cc3)N3C(=O)N(c4ccccc4)C(=O)[C@@]3(C)[C@H]2C1=O	i	i	-2	i	i	nt	nt	nt
O=C(/C=C\c1ccccc1OC(=O)c1ccccc1F)c1cc2ccccc2o1	i	i	-3	i	i	nt	nt	nt
CCOC(=O)COc1cc(-n2c(=S)[nH]c3cc(OC)c(OC)cc3c2=O)c(Cl)cc1Cl	i	-13*	-6	16*	i	54%*	i	i
Cc1ccc(Cn2c(C3CCCN3c3nc(C)cs3)nc3cc(C(F)(F)F)ccc32)cc1 (configuration not stated)	i	-15*	-15	i	i	74%*	i	56%*
Cc1cccc(Nc2nnc(-c3ccc(N4CCOCC4)c([N+](=O)[O-])c3)c3ccccc23)c1	i	i	-8	i	i	i	i	i
CC(C)NC(=O)c1ccc(CSCc2ccccc2Cl)o1	i	i	-4	i	i	nt	nt	nt
CN(Cc1cnn(-c2ccc(F)cc2)c1)Cc1nc(Cc2ccccc2)no1	i	i	-14	i	i	i	i	i
COc1ccc(CCNC(=O)c2cc(-c3ccccc3)c(N3CCOCC3)s2)c(OC)c1OC	i	i	-8	i	i	i	i	i
O=C(N/N=C/c1ccc(O)cc1O)c1ccc(CN2C(=O)c3cccc4cccc2c34)cc1	i	-12*	-12	i	-12*	37%*	i	33%*
CCOc1cc(C(=O)OCC(=O)N(C)c2ccccc2)cc(OCC)c1OCC	i	i	-10	i	i	nt	nt	nt
Cn1c(CN2CCCC(C(=O)c3ccc4c(c3)OCO4)C2)nc2ccccc21 (configuration not stated)	i	i	-9	i	i	i	i	i
COc1ccc(N2C(=O)CSC23C(=O)N2CCCc4cccc3c42)cc1 (configuration not stated)	i	i	-12	i	i	nt	nt	nt
CCCn1c2c(c(O)c(C(=O)Nc3ncccc3C)c1=O)CCCC2	i	i	-14	i	i	nt	nt	nt
CCN(CC)C(=O)N1c2ccccc2C=Cc2ccccc21	i	-8.2*	-10	i	i	42%*	i	30%*
Cc1ccc(C(=O)O)cc1NC(=S)NC(=O)c1ccc(-c2ccccc2)cc1	i	i	-8	i	i	i	i	i
Cc1nn(-c2ccccc2)c(Cl)c1/C=N/Nc1nc2ccccc2n1C	i	i	-11	i	i	i	i	i
CCOC(=O)c1c(NC(=O)CSc2nnc(-c3ccccc3)n2CC)sc(C(C)=O)c1C	i	i	-4	i	i	nt	nt	nt
CC1=NN(c2ccc(Cl)c(C(=O)O)c2)C(=O)/C1=C\c1ccc(-c2ccc(C(=O)O)cc2)o1	i	i	-9	i	i	nt	nt	nt
Cn1cnc([N+](=O)[O-])c1SCCO	i	i	-2	i	i	nt	nt	nt
Cc1cccc(N(Cc2ccccc2)C(=O)c2cc(S(=O)(=O)N3CCOCC3)ccc2Cl)c1	i	i	-11	i	i	i	i	i
COc1ccc(/C=N/Nc2nc(-c3ccc(Cl)cc3)cc(C(F)(F)F)n2)cc1OC	6*	i	-10	i	i	i	i	i
C=CCSc1nnc(NC(=O)C23CC4CC(CC(NC(C)=O)(C4)C2)C3)s1	i	i	-11	i	i	nt	nt	nt
CCN(C(=S)Nc1ccc(Oc2ccccc2)cc1)c1ccccc1	i	i	-8	i	i	i	i	i
CC(C)c1ccc(NC(=O)CCNS(=O)(=O)c2cc(Br)cnc2N)cc1	i	i	-8	i	i	nt	nt	nt
SMILES	KCNQ1 block	KCNK9 block	hERG protect	KCNQ1 pot	KCNK3 inh	KCNK9 inh conf	Kir21 sel	KCNK9 uninduced
CCc1ccc(CNC(=O)C2CCCN(S(=O)(=O)N3CC(C)CC(C)C3)C2)cc1 (configuration not stated)	i	-8.2*	-7	i	i	38%*	i	i
CCCCOC(=O)Nc1cc(Cl)ccc1C	i	-13*	-9	i	i	32%*	i	i
CCOc1ccccc1NC(=O)N1CCCC1C(=O)Nc1ccc(-n2cnnn2)c(C)c1 (configuration not stated)	i	i	-8	i	i	nt	nt	nt
CCOc1ccccc1N1CCN(C(=O)c2cc(-c3cccnc3)nc3c(Cl)cccc23)CC1	i	i	-16	i	i	nt	nt	nt
Cc1cc(C)c(C)c(S(=O)(=O)NC2CCN(Cc3ccccc3)CC2)c1C	i	i	-13	i	i	nt	nt	nt
COc1ccc(C2=NCC(CSc3nnc(-c4ccc5c(c4)OCO5)o3)S2)cc1 (configuration not stated)	i	i	-13	i	i	i	i	i
COc1cc(/C=C2\SC(=Nc3ccccc3)NC2=O)cc(Cl)c1O	i	i	-1	i	i	nt	nt	nt
O=C(CC(=O)c1ccccc1)Nc1ccc([N+](=O)[O-])cc1	nt	nt	nt	nt	i	nt	nt	nt
O=[N+]([O-])c1cc(CN2CCN(c3cccc(C(F)(F)F)c3)CC2)c2cccnc2c1O	i	i	-3	i	i	i	i	i
c1ccc(OCCOc2ccccc2-c2nnco2)cc1	i	-8.4*	2	i	i	i	i	28%*
CC(C(N)=O)N1C(=O)NC2(CCCc3ccccc32)C1=O (configuration not stated)	i	i	-8	i	i	nt	nt	nt
c1ccc(CCCNCCCn2cnc3c(OCc4ccccc4)ncnc32)cc1	nt	nt	nt	nt	i	nt	nt	nt
O=S(=O)(c1cccc2cccnc12)N1CCN(Cc2ccc3c(c2)OCO3)CC1	i	i	0	i	i	i	i	i
CC1CC(C)CN(S(=O)(=O)c2ccc(NC(=O)C3COc4ccccc4O3)cc2)C1 (configuration not stated)	i	i	-6	i	i	i	i	i
Cc1nn(C)c(C)c1CNC(=O)Nc1ccc(Cl)cc1	i	i	-21	i	i	nt	nt	nt
CCOC(=O)c1ccc(NC(=O)CSCCC(=O)O)cc1	i	i	-9	i	i	nt	nt	nt
COc1cccc(C(=O)C2CCCN(C/C=C/c3ccccc3OC)C2)c1 (configuration not stated)	i	i	-33	i	i	i	i	i
